Active and inactive are the calls of the source. The rule behind the calls is not given here.
tested on: RAW264.7; experiment: Modulation of M2 polarization in mouse RAW264.7 cells assessed as up regulation of Arg1 mRNA expression at 300 nM measured after 24 hrs by qRT-PCR analysis; type: functional, cell-based; conditions: not given
Procedure, shortened: (§1)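 RAW264.7 cells (DMEM, 10% FBS) given 300 nM compound for 24 h; IL-4 20 ng/ml as positive control. Arg1 mRNA measured by qRT-PCR; fold change = expression in dosed group / expression in untreated control.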

Row | Structure (SMILES) | Activity
1 | O=C(Nc1n[nH]c(=O)c2ccccc12)c1cccc(C(=O)N2CCN(C(=O)C3CC3)CC2)c1 | Active
2 | Cc1ccc(S(=O)(=O)N2CCN(c3nc4ccccc4nc3S(=O)(=O)c3ccc(F)cc3)CC2)cc1 | Active
3 | COc1cccc(-c2noc(-c3nn(-c4ccc(Cl)cc4)c4ccccc34)n2)c1 | Active
4 | CC(C)C[C@H](NC(=O)[C@H](Cc1ccccc1)NC(=O)C[C@H](NC(=O)c1ccc2ccccc2c1)c1ccccc1)C(=O)[C@]1(C)CO1 | Active
5 | COc1ccc(S(=O)(=O)Nc2ccc(OC)c(-c3ccc(O)cc3)c2)cc1 | Active
6 | Cl.Cn1nccc1-c1ccc(C(=O)N[C@@H]2CNCC[C@H]2c2cccc(F)c2)c(F)c1 | Active

tested on: RAW264.7; experiment: Modulation of M1 polarization in mouse RAW264.7 cells assessed as up regulation of Mcp1 mRNA expression at 300 nM measured after 24 hrs by qRT-PCR analysis; type: cell-based; conditions: raw264.7, 24 h, 0.3 µM
Procedure, shortened: (§2)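 RAW264.7 cells (DMEM, 10% FBS) exposed 24 h to 300 nM compound alone; LPS 50 ng/ml as positive control. Mcp1 mRNA by qRT-PCR; fold change = dosed group level / control group level.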

Row | Structure (SMILES) | Activity
7 | Cl.Cn1nccc1-c1ccc(C(=O)N[C@@H]2CNCC[C@H]2c2cccc(F)c2)c(F)c1 | Non-Toxic

tested on: RAW264.7; experiment: Modulation of M2 polarization in mouse RAW264.7 cells assessed as change in Arg1 mRNA expression at 300 nM measured after 24 hrs by qRT-PCR analysis relative to control; type: functional; conditions: not given; procedure, shortened: as §1

Row | Structure (SMILES) | fold change (FC)
8 | Cc1cc(C(=O)N[C@@H]2CNCC[C@H]2c2ccc(Cl)c(C(F)(F)F)c2)ccc1-c1c(Cl)cnn1C.Cl | 1.82
9 | Cl.Cn1ncc(Cl)c1-c1ccc(C(=O)N[C@@H]2CNCC[C@H]2c2ccc(Cl)c(C(F)(F)F)c2)cc1 | 2.82
10 | Cc1cc(-c2ccnn2C)cnc1C(=O)N[C@@H]1CNCC[C@H]1c1ccc(Cl)c(C(F)(F)F)c1.Cl | 0.4
11 | Cl.Cn1nccc1-c1ccc(C(=O)N[C@H]2CCCNC2)c(F)c1 | 2.11
12 | O=C1NCCN(C(=O)c2ccc(-c3cc[nH]n3)cc2)C1Cc1ccccc1 (stereo unspecified) | 1.33
13 | O=C(NCCN1CCCC(c2ccccc2)C1)c1ccc(-c2ccn[nH]2)cc1 (stereo unspecified) | 1.48
14 | Cn1nccc1-c1ccc(C(=O)Nc2ccc(F)cc2)c(F)c1 | 1.63
15 | Cl.Cn1nccc1-c1ccc(C(=O)N[C@@H]2CNCC[C@H]2c2ccc(F)c(F)c2)cn1 | 0.85
16 | O=C(NCCN1CCC(c2ccccc2)C1)c1ccc(-c2cc[nH]n2)cc1 (stereo unspecified) | 2.22
17 | Cl.Cn1ncc(Cl)c1-c1ccc(C(=O)N[C@@H]2CNCC[C@H]2c2ccc(Cl)c(C(F)(F)F)c2)c(F)c1 | 10.33
18 | Cl.Cn1nccc1-c1ccc(C(=O)N[C@@H]2CNCC[C@H]2c2ccc(Cl)c(C(F)(F)F)c2)cc1Cl | 5.08
19 | Cn1nccc1-c1ccc(C(=O)N[C@@H]2CNCC[C@H]2c2ccc(F)c(F)c2)cc1.O=C(O)C(O)C(O)C(=O)O | 3.42
20 | Cc1cc(-c2c(Br)cnn2C)cnc1C(=O)N[C@@H]1CNCC[C@H]1c1cccc(F)c1.Cl | 0.71
21 | Cn1nccc1C(=O)N1C[C@@H](c2cc(F)cc(F)c2)[C@@H]2[C@H]1C1CCN2CC1 | 2.22
22 | Cl.Cn1ncc(Cl)c1-c1ccc(C(=O)N[C@@H]2CNCC[C@H]2c2ccc(F)c(F)c2)cc1Cl | 1.72
23 | Cc1ccc(C(=O)N[C@@H]2CNCC[C@H]2c2cccc(F)c2)s1.Cl | 1.44
24 | Cl.Cn1ncc(Br)c1-c1ccc(C(=O)N[C@@H]2CNCC[C@H]2c2ccc(F)c(F)c2)cn1 | 0.56
25 | Cl.O=C(N[C@@H]1CNCC[C@H]1c1cccc(F)c1)c1ccccc1F | 1.01
26 | Cl.Cn1nccc1C(=O)N[C@@H]1CNCC[C@H]1c1cccc(F)c1 | 1.62
27 | Cc1cc(C(=O)N[C@@H]2CNCC[C@H]2c2cccc(F)c2)ccc1-c1c(Br)cnn1C.Cl | 6.54
28 | Cn1ncc(Br)c1-c1ccc(C(=O)N[C@@H]2CNCC[C@H]2c2ccc(F)c(F)c2)cc1.O=C(O)C(O)C(O)C(=O)O | 2.27

Row | Structure (SMILES) | fold change (FC)
29 | Cc1ccc(C(=O)N[C@@H]2CNCC[C@H]2c2cccc(F)c2)o1.Cl | 1.76
30 | Cn1nccc1C(=O)N1CC(c2cc(F)cc(F)c2)C2[C@H]1C1CCN2CC1 (single isomer, unassigned) | 1.16
31 | Cl.Cn1ncc(Cl)c1-c1ccc(C(=O)N[C@@H]2CNCC[C@H]2c2ccc(F)c(F)c2)cn1 | 0.27
32 | Cc1ccc([C@@H]2CN(C(=O)c3ccc(-c4ccn[nH]4)cc3)C[C@H]2N(C)C)cc1 | 4.85
33 | CC(=O)N[C@@H]1Cc2ccccc2[C@H]1NC(=O)c1cn[nH]c1-c1cccc(F)c1 | 0.8
34 | COc1ccc(NC(=O)c2ccc(-c3ccnn3C)cc2F)cc1 | 3.86
35 | CN(CC1Cc2ccccc2CN1C)C(=O)c1ccc(-c2ccn[nH]2)cc1 (stereo unspecified) | 2.35
36 | O=C(NCCN1CCC(c2ccccc2)CC1)c1ccc(-c2cc[nH]n2)cc1 | 3.92
37 | COc1ccccc1C(=O)N[C@@H]1CNCC[C@H]1c1cccc(F)c1.Cl | 1.32
38 | Cc1cc(-c2ccnn2C)cnc1C(=O)N[C@@H]1CNCC[C@H]1c1cccc(F)c1.Cl | 0.95
39 | Cl.Cn1ncc(Br)c1-c1ccc(C(=O)N[C@@H]2CNCC[C@H]2c2cccc(F)c2)cc1Cl | 10.12
40 | O=C(NCC(c1ccccc1F)N1CCCC1)c1ccc(-c2cc[nH]n2)cc1 (stereo unspecified) | 1.09
41 | CCNC(=O)c1ccc(-c2ccnn2C)cc1F | 2.31
42 | Cl.O=C(N[C@@H]1CNCC[C@H]1c1cccc(F)c1)c1ccc(F)cc1 | 0.91
43 | Cl.Cn1nccc1-c1ccc(C(=O)N[C@@H]2CNCC[C@H]2c2ccc(F)c(F)c2)c(F)c1 | 3.99
44 | Cc1cc(C(=O)N[C@@H]2CNCC[C@H]2c2cccc(F)c2)ccc1-c1c(Cl)cnn1C.Cl | 8.35
45 | Cl.Cn1nccc1-c1ccc(C(=O)N[C@@H]2CNCC[C@H]2c2cccc(F)c2)c(F)c1 | 10.05
46 | CCN(CC)C(=O)c1ccc(-c2ccnn2C)cc1F | 1.96
47 | Cl.Cn1ncc(Br)c1-c1ccc(C(=O)N[C@@H]2CNCC[C@H]2c2cccc(F)c2)nc1 | 0.78
48 | Cl.Cn1ncc(Cl)c1-c1ccc(C(=O)N[C@@H]2CNCC[C@H]2c2ccc(F)c(F)c2)cc1 | 1.97
49 | Cl.Cn1nccc1-c1ccc(C(=O)N[C@H]2CNCC[C@@H]2c2cccc(F)c2)c(F)c1 | 0.31

tested on: RAW264.7; experiment: Modulation of M1 polarization in mouse RAW264.7 cells assessed as change in Mcp1 mRNA expression at 300 nM measured after 24 hrs by qRT-PCR analysis relative to control; type: functional, cell-based; conditions: RAW264.7, 24 h, read-out: FC; procedure, shortened: as §2

Row | Structure (SMILES) | fold induction at 0.3 µM
50 | Cc1cc(C(=O)N[C@@H]2CNCC[C@H]2c2ccc(Cl)c(C(F)(F)F)c2)ccc1-c1c(Cl)cnn1C.Cl | 4.85
51 | Cl.Cn1ncc(Cl)c1-c1ccc(C(=O)N[C@@H]2CNCC[C@H]2c2ccc(Cl)c(C(F)(F)F)c2)cc1 | 5.08
52 | Cc1cc(-c2ccnn2C)cnc1C(=O)N[C@@H]1CNCC[C@H]1c1ccc(Cl)c(C(F)(F)F)c1.Cl | 1.37
53 | Cl.Cn1nccc1-c1ccc(C(=O)N[C@H]2CCCNC2)c(F)c1 | 2.26
54 | O=C1NCCN(C(=O)c2ccc(-c3cc[nH]n3)cc2)C1Cc1ccccc1 (stereo unspecified) | 1.53
55 | O=C(NCCN1CCCC(c2ccccc2)C1)c1ccc(-c2ccn[nH]2)cc1 (stereo unspecified) | 1.52
56 | Cn1nccc1-c1ccc(C(=O)Nc2ccc(F)cc2)c(F)c1 | 2.01
57 | Cl.Cn1nccc1-c1ccc(C(=O)N[C@@H]2CNCC[C@H]2c2ccc(F)c(F)c2)cn1 | 1.23
58 | O=C(NCCN1CCC(c2ccccc2)C1)c1ccc(-c2cc[nH]n2)cc1 (stereo unspecified) | 1.86
59 | Cl.Cn1ncc(Cl)c1-c1ccc(C(=O)N[C@@H]2CNCC[C@H]2c2ccc(Cl)c(C(F)(F)F)c2)c(F)c1 | 3.54
60 | Cl.Cn1nccc1-c1ccc(C(=O)N[C@@H]2CNCC[C@H]2c2ccc(Cl)c(C(F)(F)F)c2)cc1Cl | 1.49
61 | Cn1nccc1-c1ccc(C(=O)N[C@@H]2CNCC[C@H]2c2ccc(F)c(F)c2)cc1.O=C(O)C(O)C(O)C(=O)O | 0.9
62 | Cc1cc(-c2c(Br)cnn2C)cnc1C(=O)N[C@@H]1CNCC[C@H]1c1cccc(F)c1.Cl | 1.63
63 | Cn1nccc1C(=O)N1C[C@@H](c2cc(F)cc(F)c2)[C@@H]2[C@H]1C1CCN2CC1 | 1.95
64 | Cl.Cn1ncc(Cl)c1-c1ccc(C(=O)N[C@@H]2CNCC[C@H]2c2ccc(F)c(F)c2)cc1Cl | 1.16
65 | Cc1ccc(C(=O)N[C@@H]2CNCC[C@H]2c2cccc(F)c2)s1.Cl | 1.54
66 | Cl.Cn1ncc(Br)c1-c1ccc(C(=O)N[C@@H]2CNCC[C@H]2c2ccc(F)c(F)c2)cn1 | 1.32
67 | Cl.O=C(N[C@@H]1CNCC[C@H]1c1cccc(F)c1)c1ccccc1F | 1.72
68 | Cl.Cn1nccc1C(=O)N[C@@H]1CNCC[C@H]1c1cccc(F)c1 | 2.05
69 | Cc1cc(C(=O)N[C@@H]2CNCC[C@H]2c2cccc(F)c2)ccc1-c1c(Br)cnn1C.Cl | 1.89
70 | Cn1ncc(Br)c1-c1ccc(C(=O)N[C@@H]2CNCC[C@H]2c2ccc(F)c(F)c2)cc1.O=C(O)C(O)C(O)C(=O)O | 1.77

Row | Structure (SMILES) | fold induction at 0.3 µM
71 | Cc1ccc(C(=O)N[C@@H]2CNCC[C@H]2c2cccc(F)c2)o1.Cl | 1.89
72 | Cn1nccc1C(=O)N1CC(c2cc(F)cc(F)c2)C2[C@H]1C1CCN2CC1 (single isomer, unassigned) | 1.4
73 | Cl.Cn1ncc(Cl)c1-c1ccc(C(=O)N[C@@H]2CNCC[C@H]2c2ccc(F)c(F)c2)cn1 | 1.01
74 | Cc1ccc([C@@H]2CN(C(=O)c3ccc(-c4ccn[nH]4)cc3)C[C@H]2N(C)C)cc1 | 1.24
75 | CC(=O)N[C@@H]1Cc2ccccc2[C@H]1NC(=O)c1cn[nH]c1-c1cccc(F)c1 | 2.14
76 | COc1ccc(NC(=O)c2ccc(-c3ccnn3C)cc2F)cc1 | 2.16
77 | CN(CC1Cc2ccccc2CN1C)C(=O)c1ccc(-c2ccn[nH]2)cc1 (stereo unspecified) | 1.14
78 | O=C(NCCN1CCC(c2ccccc2)CC1)c1ccc(-c2cc[nH]n2)cc1 | 2.14
79 | COc1ccccc1C(=O)N[C@@H]1CNCC[C@H]1c1cccc(F)c1.Cl | 1.42
80 | Cc1cc(-c2ccnn2C)cnc1C(=O)N[C@@H]1CNCC[C@H]1c1cccc(F)c1.Cl | 1.99
81 | Cl.Cn1ncc(Br)c1-c1ccc(C(=O)N[C@@H]2CNCC[C@H]2c2cccc(F)c2)cc1Cl | 2.05
82 | O=C(NCC(c1ccccc1F)N1CCCC1)c1ccc(-c2cc[nH]n2)cc1 (stereo unspecified) | 1.34
83 | CCNC(=O)c1ccc(-c2ccnn2C)cc1F | 1.83
84 | Cl.O=C(N[C@@H]1CNCC[C@H]1c1cccc(F)c1)c1ccc(F)cc1 | 1.64
85 | Cl.Cn1nccc1-c1ccc(C(=O)N[C@@H]2CNCC[C@H]2c2ccc(F)c(F)c2)c(F)c1 | 0.39
86 | Cc1cc(C(=O)N[C@@H]2CNCC[C@H]2c2cccc(F)c2)ccc1-c1c(Cl)cnn1C.Cl | 2.44
87 | Cl.Cn1nccc1-c1ccc(C(=O)N[C@@H]2CNCC[C@H]2c2cccc(F)c2)c(F)c1 | 1.54
88 | CCN(CC)C(=O)c1ccc(-c2ccnn2C)cc1F | 1.97
89 | Cl.Cn1ncc(Br)c1-c1ccc(C(=O)N[C@@H]2CNCC[C@H]2c2cccc(F)c2)nc1 | 1.14
90 | Cl.Cn1ncc(Cl)c1-c1ccc(C(=O)N[C@@H]2CNCC[C@H]2c2ccc(F)c(F)c2)cc1 | 1.5
91 | Cl.Cn1nccc1-c1ccc(C(=O)N[C@H]2CNCC[C@@H]2c2cccc(F)c2)c(F)c1 | 1.76
